ChEMBL document CHEMBL1132994, “Synthesis and anticonvulsant and neurotoxic properties of substituted N-phenyl derivatives of the phthalimide pharmacophore” (J Med Chem, 2000)
Active and inactive are the calls of the source. The calls are words filed in the database; no cut-off is given here.

Key:
Mus musculus [1] = assay: Neurotoxicity determined by rotarod test after intraperitoneal administration at a concentration of 300 mg/kg after 4 hours; Inactive; type: functional, organism-based; set-up: dose 300 mg/kg
Mus musculus [2] = assay: Anticonvulsant activity in mice through seizures induced by subcutaneous pentylenetetrazole (scPTZ) tests after ip administration at a concentration of 300 mg/kg after 4 hours; Inactive; type: functional, organism-based; set-up: dose 300 mg/kg
Mus musculus [3] = assay: Neurotoxicity by rotarod test after intraperitoneal administration at a concentration of 300 mg/kg after 30 minutes; Inactive; type: functional, organism-based; set-up: dose 300 mg/kg
Mus musculus [4] = assay: Anticonvulsant activity in mice through seizures induced by sc pentylenetetrazole (intraperitoneal administration at a concentration of 300 mg/kg after 30 min; Inactive; type: functional, organism-based; set-up: dose 300 mg/kg
Mus musculus [5] = assay: Anticonvulsant activity in mice through seizures induced by maximal electroshock (MES) tests after ip administration at a concentration of 300 mg/kg after 4 hour; Active; type: functional, organism-based; set-up: dose 300 mg/kg
Mus musculus [6] = assay: Anticonvulsant activity in mice through seizures induced by maximal electroshock (MES) tests after ip administration at a concentration of 100 mg/kg after 30 min; Inactive; type: functional, organism-based; set-up: dose 100 mg/kg
Rattus norvegicus [7] = assay: Effective dose required to assure anticonvulsant protection in 50% of rats dosed orally by scPTZ test.; type: functional; settings: po
Method in brief: (§1)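 Rats dosed orally; ED50 is the dose giving anticonvulsant protection in 50% of animals in the MES or scPtz test. TD50 is the minimal neurotoxic dose in 50% of animals. Time to peak effect was also determined.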

Rattus norvegicus [8] = assay: Effective dose required to assure anticonvulsant protection in 50% of rats dosed orally by MES test.; type: functional; settings: po; method in brief: as §1
Rattus norvegicus [9] = assay: Anticonvulsant activity was measured in rats through seizures induced by maximal electroshock (MES) tests by oral administration of drug after 15 minutes; No activity; type: functional, organism-based
Method in brief: (§2)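 Rats given a single oral dose of 30 or 50 mg/kg, depending on compound; MES protection scored at 15, 30, 60, 120 and 240 min. Activity graded by fraction of animals protected (0-25%, 25-50%, 50-75%, 75-100%); neurotoxicity monitored at the same time points.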

Rattus norvegicus [10] = assay: Toxicity screening in rats dosed orally with the compound; No toxicity; type: organism-based; settings: in vivo, po
Rattus norvegicus [11] = assay: Anticonvulsant activity was measured in rats through seizures induced by maximal electroshock (MES) tests by oral administration of drug after 2 hours.; type: functional; method in brief: as §2
Mus musculus [12] = assay: Anticonvulsant activity in mice through seizures induced by subcutaneous pentylenetetrazole (scPTZ) tests after ip administration at a concentration of 300 mg/kg after 30 min; Inactive; type: functional, organism-based; set-up: dose 300 mg/kg
[13] = dose eliciting minimal neurological toxicity in 50% of animals.; type: organism-based; settings: rat, in vivo
Mus musculus [14] = assay: Anticonvulsant activity in mice through seizures induced by maximal electroshock (MES) tests after ip administration at a concentration of 100 mg/kg after 30 min; Active; type: functional, organism-based; set-up: dose 100 mg/kg
Rattus norvegicus [15] = assay: Anticonvulsant activity was measured in rats through seizures induced by maximal electroshock (MES) tests by oral administration of drug after 4 hours.; type: functional; method in brief: as §2
Mus musculus [16] = assay: Neurotoxicity by rotarod test after intraperitoneal administration at a concentration of 300 mg/kg after 30 minutes; Active; type: functional, organism-based; set-up: dose 300 mg/kg
Mus musculus [17] = assay: Anticonvulsant activity in mice through seizures induced by maximal electroshock (MES) tests after ip administration at a concentration of 300 mg/kg after 4 hours; Active; type: functional, organism-based; set-up: dose 300 mg/kg
Rattus norvegicus [18] = assay: Anticonvulsant activity was measured in rats through seizures induced by maximal electroshock (MES) tests by oral administration of drug after 1 hour.; type: functional; method in brief: as §2
Mus musculus [19] = assay: Anticonvulsant activity in mice through seizures induced by sc pentylenetetrazole (intraperitoneal administration at a concentration of 300 mg/kg after 4 hours; Inactive; type: functional, organism-based; set-up: dose 300 mg/kg
Mus musculus [20] = assay: Anticonvulsant activity in mice through seizures induced by maximal electroshock (MES) tests after ip administration at a concentration of 300 mg/kg after 4 hours; Inactive; type: functional, organism-based; set-up: dose 300 mg/kg
Mus musculus [21] = assay: Anticonvulsant activity in mice through seizures induced by sc pentylenetetrazole (intraperitoneal administration at a concentration of 300 mg/kg after 4 hours; active; type: functional, organism-based; set-up: dose 300 mg/kg
Mus musculus [22] = assay: Anticonvulsant activity in mice through seizures induced by maximal electroshock (MES) tests after ip administration at a concentration of 100 mg/kg after 30 min; active; type: functional, organism-based; set-up: dose 100 mg/kg
Mus musculus [23] = assay: Anticonvulsant activity in mice through seizures induced by subcutaneous pentylenetetrazole (scPTZ) tests after ip administration at a concentration of 300 mg/kg after 30 min; active; type: functional, organism-based; set-up: dose 300 mg/kg
Rattus norvegicus [24] = assay: Anticonvulsant activity was measured in rats through seizures induced by maximal electroshock (MES) tests by oral administration of drug after 30 minutes.; type: functional; method in brief: as §2
Rattus norvegicus [25] = assay: Anticonvulsant activity was measured in rats through seizures induced by maximal electroshock (MES) tests by oral administration of drug after 15 minutes.; type: functional; method in brief: as §2
Mus musculus [26] = assay: Anticonvulsant activity in mice through seizures induced by maximal electroshock (MES) tests after ip administration at a concentration of 300 mg/kg after 4 hours; active; type: functional, organism-based; set-up: dose 300 mg/kg
Mus musculus [27] = assay: Neurotoxicity by rotarod test after intraperitoneal administration at a concentration of 300 mg/kg after 30 minutes; active; type: functional, organism-based; set-up: dose 300 mg/kg
Mus musculus [28] = assay: Anticonvulsant activity in mice through seizures induced by maximal electroshock (MES) tests after intraperitoneal administration at a concentration of 100 mg/kg after 30 min; active; type: functional, organism-based; set-up: dose 100 mg/kg

In the case of `Cc1cccc([N+](=O)[O-])c1N1C(=O)c2ccccc2C1=O`, the Activity (Mus musculus [1]) is reported as “inactive”, the Activity (Mus musculus [2]) is reported as “inactive” and the Activity (Mus musculus [3]) is reported as “inactive”. For the same compound, the Activity (Mus musculus [4]) was “inactive”, the Activity (Mus musculus [5]) was “Active” and the Activity (Mus musculus [6]) was “inactive”.
With `Cc1cccc(N)c1N1C(=O)c2ccccc2C1=O` the Activity (Mus musculus [1]) was “inactive”, the ED50 (Rattus norvegicus [7]) was greater than 250 mg/kg and the ED50 (Rattus norvegicus [8]) was 28.3 mg/kg. The Activity in animals (Rattus norvegicus [9]) was “No activity”, the Activity (Mus musculus [2]) was “inactive” and the Toxicity (Rattus norvegicus [10]) was “No toxicity”. For the same compound, the Activity in animals (Rattus norvegicus [11]) was 25%, the Activity (Mus musculus [12]) was “inactive” and the TD50 [13] was greater than 500 mg/kg. For the same compound, the Activity (Mus musculus [14]) was “Active”, the Activity in animals (Rattus norvegicus [15]) was 25% and the Activity (Mus musculus [16]) was “Active”. For the same compound, the Activity (Mus musculus [17]) was “Active” and the Activity in animals (Rattus norvegicus [18]) was 75%.
For `Cc1c(N2C(=O)c3ccccc3C2=O)cccc1[N+](=O)[O-]`, the Activity (Mus musculus [1]) was “inactive”, the Activity (Mus musculus [19]) was “inactive” and the Activity (Mus musculus [3]) was “inactive”. The Activity (Mus musculus [4]) was “inactive”, the Activity (Mus musculus [20]) was “inactive” and the Activity (Mus musculus [6]) was “inactive”.
With `COc1ccc(N2C(=O)c3ccccc3C2=O)c(C)c1` the Activity (Mus musculus [1]) was “inactive”, the Activity (Mus musculus [3]) was “inactive” and the Activity (Mus musculus [21]) was “Active”. For the same compound, the Activity (Mus musculus [22]) was “Active”, the Activity (Mus musculus [23]) was “Active” and the Activity (Mus musculus [20]) was “inactive”.
In the case of `Cc1c(N)cccc1N1C(=O)c2ccccc2C1=O`, the Activity (Mus musculus [1]) is reported as “inactive”, the ED50 (Rattus norvegicus [7]) is reported as greater than 200 mg/kg and the ED50 (Rattus norvegicus [8]) is reported as 8 mg/kg. For the same compound, the Activity (Mus musculus [19]) was “inactive”, the Toxicity (Rattus norvegicus [10]) was “No toxicity” and the Activity in animals (Rattus norvegicus [24]) was 100%. For the same compound, the Activity (Mus musculus [3]) was “inactive”, the Activity in animals (Rattus norvegicus [11]) was 100% and the Activity (Mus musculus [12]) was “inactive”. The TD50 [13] was greater than 400 mg/kg, the Activity (Mus musculus [14]) was “Active” and the Activity in animals (Rattus norvegicus [15]) was 100%. For the same compound, the Activity in animals (Rattus norvegicus [25]) was 100%, the Activity (Mus musculus [17]) was “Active” and the Activity in animals (Rattus norvegicus [18]) was 100%.
With `Cc1c(N)cccc1N1C(=O)CCC1=O` the Activity (Mus musculus [1]) was “inactive”, the Activity (Mus musculus [19]) was “inactive” and the Activity (Mus musculus [3]) was “inactive”. The Activity (Mus musculus [4]) was “inactive”, the Activity (Mus musculus [22]) was “Active” and the Activity (Mus musculus [20]) was “inactive”.
In the case of `Cc1cc([N+](=O)[O-])ccc1N1C(=O)c2ccccc2C1=O`, the Activity (Mus musculus [1]) is reported as “inactive”, the Activity (Mus musculus [19]) is reported as “inactive” and the Activity (Mus musculus [3]) is reported as “inactive”. The Activity (Mus musculus [12]) was “inactive”, the Activity (Mus musculus [17]) was “Active” and the Activity (Mus musculus [6]) was “inactive”.
For `Cc1ccc(N)cc1N1C(=O)c2ccccc2C1=O`, the Activity (Mus musculus [1]) was “inactive”, the Activity (Mus musculus [2]) was “inactive” and the Activity (Mus musculus [3]) was “inactive”. For the same compound, the Activity (Mus musculus [4]) was “inactive”, the Activity (Mus musculus [14]) was “Active” and the Activity (Mus musculus [20]) was “inactive”.
With `O=C1NC(=O)C(c2ccccc2)(c2ccccc2)N1` [PHENYTOIN] the Activity (Mus musculus [1]) was “inactive”, the ED50 (Rattus norvegicus [7]) was greater than 800 mg/kg and the Activity (Mus musculus [26]) was “Active”. For the same compound, the Activity (Mus musculus [2]) was “inactive”, the Activity (Mus musculus [27]) was “Active” and the Activity in animals (Rattus norvegicus [24]) was 100%. For the same compound, the Activity in animals (Rattus norvegicus [11]) was 100%, the Activity (Mus musculus [12]) was “inactive” and the TD50 [13] was greater than 3000 mg/kg. The Activity in animals (Rattus norvegicus [15]) was 25%, the Activity in animals (Rattus norvegicus [25]) was 100% and the Activity (Mus musculus [28]) was “Active”. The Activity in animals (Rattus norvegicus [18]) was 100%.
